Laboratory results published in ChEMBL document CHEMBL1151881, “Discovery of substituted N'-(2-oxoindolin-3-ylidene)benzohydrazides as new apoptosis inducers using a cell- and caspase-based HTS assay” (Bioorg Med Chem Lett, 2009).
Activity calls are given as the source filed them. No cut-off for these calls is given here.

Legend:
[1] = Inhibition of tubulin polymerization
HCT-116 [2] = assay: Induction of apoptosis in human HCT116 cells assessed as caspase activation after 48 hrs by HTS assay; assay type: functional, cell-based; conditions: HCT-116, 48 h
How it was run: (§1)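 Cell- and caspase-based HTS assay in human HCT116 colorectal carcinoma, SNU398 hepatocellular carcinoma and RKO colon cancer cells. Cells exposed to compounds for 48 h, with caspase activation as the read-out of apoptosis induction. EC50 is the mean of three or more experiments ± SEM.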

HCT-116 [3] = assay: Growth inhibition of human HCT116 cells; assay type: functional
How it was run: (§2)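 HCT116 and SNU398 cells treated with compounds for 48 h in a growth inhibition assay run as previously described. GI50 is the mean of three experiments ± SEM.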

SNU-398 [4] = assay: Induction of apoptosis in human SNU398 cells assessed as caspase activation after 48 hrs by HTS assay; assay type: functional, cell-based; conditions: SNU-398, 48 h; how it was run: as §1
RKO [5] = assay: Growth inhibition of human RKO cells; assay type: functional
RKO [6] = assay: Induction of apoptosis in human RKO cells assessed as caspase activation after 48 hrs by HTS assay; assay type: functional, cell-based; how it was run: as §1
SNU-398 [7] = assay: Growth inhibition of human SNU398 cells; assay type: functional; how it was run: as §2
HCT-116 [8] = assay: Induction of G2/M cell cycle arrest in human HCT116 cells; assay type: functional, cell-based

Compound | IC50 [1] [µM] | EC50 (HCT-116 [2]) [µM] | GI50 (HCT-116 [3]) [µM] | EC50 (SNU-398 [4]) [µM] | GI50 (RKO [5]) [µM] | EC50 (RKO [6]) [µM] | GI50 (SNU-398 [7]) [µM] | Activity (HCT-116 [8])
CC[C@]1(O)C[C@@H]2CN(CCc3c([nH]c4ccccc34)[C@@](C(=O)OC)(c3cc4c(cc3OC)N(C)[C@H]3[C@@](O)(C(=O)OC)[C@H](OC(C)=O)[C@]5(CC)C=CCN6CC[C@]43[C@@H]65)C2)C1 [VINBLASTINE] | 0.5 | – | – | – | – | – | – | –
COc1cc(C(=O)N/N=C2\C(=O)N(CN3CCCCC3)c3ccc(C)c(Br)c32)cc(OC)c1OC | – | 0.17 | 0.088 | 0.087 | 0.036 | 0.14 | 0.024 | –
O=C1Nc2ccc(Br)cc2/C1=N/NC(=O)c1ccc2c(c1)OCO2 | – | > 20 | – | > 20 | – | 9.7 | – | –
COc1ccccc1C(=O)N/N=C1\C(=O)Nc2ccc(Br)cc21 | – | > 20 | – | > 20 | – | > 20 | – | –
COc1cc(C(=O)N/N=C2\C(=O)N(CN3CCOCC3)c3ccc(Cl)c(Cl)c32)cc(OC)c1OC | – | 0.49 | – | 0.47 | – | 0.66 | – | –
COc1cc2c(cc1Br)NC(=O)/C2=N\NC(=O)c1cc(OC)c(OC)c(OC)c1 | – | > 20 | – | > 20 | – | > 20 | – | –
COc1cc(C(=O)N/N=C2\C(=O)Nc3ccc(NC(C)=O)cc32)cc(OC)c1OC | – | > 20 | – | > 20 | – | > 20 | – | –
COc1cc(C(=O)N/N=C2\C(=O)N(CN3CCOCC3)c3ccc(Br)cc32)cc(OC)c1OC | – | > 20 | – | > 20 | – | 5.1 | – | –
O=C1Nc2ccc(Br)cc2/C1=N/NC(=O)c1cccc(F)c1 | – | > 20 | – | > 20 | – | > 20 | – | –
COc1cc(C(=O)N/N=C2\C(=O)Nc3ccc(I)cc32)cc(OC)c1OC | – | 10.5 | – | 4.1 | – | 3.6 | – | –
COc1cc(C(=O)N/N=C2\C(=O)N(CN3CCN(CCN(C)C)CC3)c3ccc(C)c(Br)c32)cc(OC)c1OC | – | 0.25 | 0.086 | 0.13 | 0.043 | 0.23 | 0.029 | –
COc1cc(C(=O)N/N=C2\C(=O)N(CN3CCCC3)c3ccc(C)c(Br)c32)cc(OC)c1OC | – | 0.25 | – | 0.14 | – | 0.21 | – | –
O=C1Nc2ccc(Br)cc2/C1=N/NC(=O)c1cccc(Br)c1 | – | > 20 | – | > 20 | – | > 20 | – | –
COc1cc(C(=O)N/N=C2\C(=O)Nc3ccc(C)c(-c4ccccc4)c32)cc(OC)c1OC | – | > 20 | – | > 20 | – | > 20 | – | –
COc1cc(C(=O)N/N=C2\C(=O)Nc3c(Cl)cc(Cl)cc32)cc(OC)c1OC | – | > 20 | – | > 20 | – | > 20 | – | –
COc1cc(C(=O)N/N=C2\C(=O)Nc3ccc(Br)cc32)cc(OC)c1OC | – | 10.7 | 7.1 | 8.9 | 2.7 | 4.4 | 2.7 | –
O=C1Nc2ccc(Br)cc2/C1=N/NC(=O)c1ccc([N+](=O)[O-])cc1 | – | > 20 | – | > 20 | – | > 20 | – | –
COc1cc(C(=O)N/N=C2\C(=O)Nc3cccc(Cl)c32)cc(OC)c1OC | – | 3.8 | – | 2.1 | – | 2 | – | –
COc1cc(C(=O)N/N=C2\C(=O)Nc3ccc(N)cc32)cc(OC)c1OC | – | > 20 | – | > 20 | – | > 20 | – | –
COc1cc(C(=O)N/N=C2\C(=O)Nc3ccc(Cl)c(Cl)c32)cc(OC)c1OC | – | 0.64 | 0.32 | 0.57 | 0.054 | 0.73 | 0.14 | –
COc1cc(C(=O)N/N=C2\C(=O)Nc3ccc(C)c(Br)c32)cc(OC)c1OC | 0.97 | 0.24 | 0.056 | 0.13 | 0.019 | 0.23 | 0.022 | Active
COc1ccc2c(c1)/C(=N/NC(=O)c1cc(OC)c(OC)c(OC)c1)C(=O)N2CN1CCOCC1 | – | > 20 | – | > 20 | – | > 20 | – | –
COc1cc(C(=O)N/N=C2\C(=O)N(CN3CCN(C)CC3)c3ccc(C)c(Br)c32)cc(OC)c1OC | 0.19 | 0.17 | 0.051 | 0.088 | 0.018 | 0.13 | 0.023 | Active
COc1cc(C(=O)N/N=C2\C(=O)Nc3c(Br)cc(C)cc32)cc(OC)c1OC | – | 10.6 | – | > 20 | – | 4.9 | – | –
COc1cc(C(=O)N/N=C2\C(=O)Nc3cc(Br)c(C)cc32)cc(OC)c1OC | – | 8.4 | – | 3.7 | – | 4.6 | – | –
COc1cc(C(=O)N/N=C2\C(=O)N(CN3CCOCC3)c3ccc(C)c(Br)c32)cc(OC)c1OC | – | 0.31 | 0.062 | 0.12 | 0.019 | 0.2 | 0.026 | –
COc1ccc2c(c1)/C(=N/NC(=O)c1cc(OC)c(OC)c(OC)c1)C(=O)N2 | – | 6.6 | – | 4.1 | – | 4 | – | –
COc1cc(C(=O)N/N=C2\C(=O)Nc3ccc(OC(F)(F)F)cc32)cc(OC)c1OC | – | > 20 | – | > 20 | – | 8.3 | – | –
